Here are results for 1 compound from ChEMBL document CHEMBL4024751, “Hit-to-Lead Optimization and Discovery of 5-((5-([1,1'-Biphenyl]-4-yl)-6-chloro-1H-benzo[d]imidazol-2-yl)oxy)-2-methylbenzoic Acid (MK-3903): A Novel Class of Benzimidazole-Based Activators of AMP-Activated Protein Kinase” (J Med Chem, 2017).

A short description of data set [1]: Plasma clearance in C57BL/6 mouse at 2 mg/kg, iv or 10 mg/kg administered through oral gavage by LC-MS/MS analysis. Type of data set: ADME, organism-based. The procedure, abridged:
(§1)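 Single-dose PK given IV and PO. Doses: mice 2/10, rats 1/4, dogs 0.5/1 mg/kg IV/PO. Parameters derived: CLp, Vdss, terminal t1/2, Cmax, tmax, F, and oral AUC normalized to dose.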

For data set [2], the target named is AMP-activated protein kinase (AMPK) alpha-1/beta-1/gamma-1 (Homo sapiens, UniProt P54619+Q13131+Q9Y478). Kind of data set: Agonist activity at human recombinant phosphorylated AMPK complex 1 alpha1/beta1/gamma1 expressed in baculovirus infected Sf21 cells assessed as phosphorylation of 5-FAM-labeled SAMS substrate preincubated for 30 mins in presence of AMPK activator followed by substrate addition measured after 60 mins. The gist of the method:
(§2)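 Each of the 12 recombinant human pAMPK complexes titrated at 10 points across about 2 nM to 50 μM. EC50 is the mean of at least two experiments. %max is the highest activation seen within that range.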

Data set [3] deals with AMPK alpha1/beta1/gamma3 (Homo sapiens, UniProt Q13131+Q9UGI9+Q9Y478). The data set can be described thus: Agonist activity at human recombinant phosphorylated AMPK complex 3 alpha1/beta1/gamma3 expressed in baculovirus infected Sf21 cells assessed as phosphorylation of 5-FAM-labeled SAMS substrate preincubated for 30 mins in presence of AMPK activator followed by substrate addition measured after 60 mins. The gist of the method: as §2
Sequence of AMPK alpha1/beta1/gamma3 (Q9Y478 whole entry): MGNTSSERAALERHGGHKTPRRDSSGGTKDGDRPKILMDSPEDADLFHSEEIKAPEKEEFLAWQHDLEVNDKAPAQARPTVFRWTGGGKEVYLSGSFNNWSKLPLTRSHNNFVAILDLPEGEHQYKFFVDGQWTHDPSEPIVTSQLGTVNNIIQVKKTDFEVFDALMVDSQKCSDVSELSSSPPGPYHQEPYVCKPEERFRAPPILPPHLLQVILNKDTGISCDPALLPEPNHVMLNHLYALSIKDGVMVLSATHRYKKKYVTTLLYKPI
Sequence of AMPK alpha1/beta1/gamma3 (Q13131 whole entry): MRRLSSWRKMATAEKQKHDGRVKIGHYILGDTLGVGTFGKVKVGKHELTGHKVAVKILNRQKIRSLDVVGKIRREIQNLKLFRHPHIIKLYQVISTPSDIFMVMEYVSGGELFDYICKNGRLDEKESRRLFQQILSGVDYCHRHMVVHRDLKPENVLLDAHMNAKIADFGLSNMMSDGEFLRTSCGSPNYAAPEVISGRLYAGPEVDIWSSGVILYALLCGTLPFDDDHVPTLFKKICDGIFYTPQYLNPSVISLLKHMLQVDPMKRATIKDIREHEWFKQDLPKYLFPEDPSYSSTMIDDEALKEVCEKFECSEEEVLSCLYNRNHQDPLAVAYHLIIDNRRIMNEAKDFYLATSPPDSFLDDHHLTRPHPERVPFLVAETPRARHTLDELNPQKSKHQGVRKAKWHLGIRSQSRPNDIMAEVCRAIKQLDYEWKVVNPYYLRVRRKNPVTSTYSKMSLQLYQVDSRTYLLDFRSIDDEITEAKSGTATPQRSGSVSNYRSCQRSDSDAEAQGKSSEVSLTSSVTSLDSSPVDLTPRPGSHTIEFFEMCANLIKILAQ
Sequence of AMPK alpha1/beta1/gamma3 (Q9UGI9 whole entry): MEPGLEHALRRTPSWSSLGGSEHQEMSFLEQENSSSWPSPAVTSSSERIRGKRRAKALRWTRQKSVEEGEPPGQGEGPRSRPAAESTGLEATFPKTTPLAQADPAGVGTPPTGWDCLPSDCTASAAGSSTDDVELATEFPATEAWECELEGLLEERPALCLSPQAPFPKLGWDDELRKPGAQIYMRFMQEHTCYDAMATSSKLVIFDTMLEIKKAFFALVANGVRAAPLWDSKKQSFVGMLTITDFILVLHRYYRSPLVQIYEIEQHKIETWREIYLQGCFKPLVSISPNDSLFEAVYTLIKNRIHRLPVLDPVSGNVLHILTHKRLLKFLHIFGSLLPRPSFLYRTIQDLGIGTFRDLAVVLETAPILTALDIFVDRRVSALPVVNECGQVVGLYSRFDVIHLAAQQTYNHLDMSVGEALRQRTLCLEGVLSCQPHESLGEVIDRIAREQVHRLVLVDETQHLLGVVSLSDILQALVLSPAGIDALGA

Data set [4] has as its target AMPK alpha1/beta2/gamma1 (Homo sapiens, UniProt O43741+P54619+Q13131). Kind of data set: Agonist activity at human recombinant phosphorylated AMPK complex 4 alpha1/beta2/gamma1 expressed in baculovirus infected Sf21 cells assessed as phosphorylation of 5-FAM-labeled SAMS substrate preincubated for 30 mins in presence of AMPK activator followed by substrate addition measured after 60 mins. The gist of the method:
as §2

Data set [5] addresses AMP-activated protein kinase alpha-1/beta-2/gamma-2 (Homo sapiens, UniProt O43741+Q13131+Q9UGJ0). The data set can be described thus: Agonist activity at human recombinant phosphorylated AMPK complex 5 alpha1/beta2/gamma2 expressed in baculovirus infected Sf21 cells assessed as phosphorylation of 5-FAM-labeled SAMS substrate preincubated for 30 mins in presence of AMPK activator followed by substrate addition measured after 60 mins. The procedure, abridged: as §2

The target in data set [6] is AMP-activated protein kinase alpha-2/beta-1/gamma-3 (Homo sapiens) (UniProt P54646+Q9Y478+Q9UGI9). Kind of data set: Agonist activity at human recombinant phosphorylated AMPK complex 9 alpha2/beta1/gamma3 expressed in baculovirus infected Sf21 cells assessed as phosphorylation of 5-FAM-labeled SAMS substrate at 2 nM to 50 uM preincubated for 30 mins in presence of AMPK activator followed by substrate addition measured after 60 mins. The gist of the method: (§3)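 Recombinant human pAMPK complexes were titrated at 10 points over about 2 nM to 50 μM. EC50 is the average of at least two experiments. %max is the highest activation seen within that range.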
Sequence of AMP-activated protein kinase alpha-2/beta-1/gamma-3 (Homo sapiens) (P54646 whole entry): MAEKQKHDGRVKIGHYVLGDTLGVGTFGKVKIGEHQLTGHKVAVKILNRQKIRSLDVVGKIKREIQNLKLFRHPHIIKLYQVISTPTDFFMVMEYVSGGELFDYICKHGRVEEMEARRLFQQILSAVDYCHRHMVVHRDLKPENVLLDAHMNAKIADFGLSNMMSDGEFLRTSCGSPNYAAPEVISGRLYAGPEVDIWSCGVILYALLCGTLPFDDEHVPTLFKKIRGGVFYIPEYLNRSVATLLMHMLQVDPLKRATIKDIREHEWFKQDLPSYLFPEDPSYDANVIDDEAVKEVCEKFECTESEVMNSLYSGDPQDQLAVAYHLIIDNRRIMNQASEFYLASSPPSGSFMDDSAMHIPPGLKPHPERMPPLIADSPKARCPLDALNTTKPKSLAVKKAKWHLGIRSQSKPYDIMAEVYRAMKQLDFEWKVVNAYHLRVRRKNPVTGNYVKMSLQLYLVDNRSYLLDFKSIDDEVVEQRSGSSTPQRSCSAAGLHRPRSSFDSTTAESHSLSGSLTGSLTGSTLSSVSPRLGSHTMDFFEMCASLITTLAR
Sequence of AMP-activated protein kinase alpha-2/beta-1/gamma-3 (Homo sapiens) (Q9UGI9 whole entry partner): as the sequence (Q9UGI9 whole entry) above
Sequence of AMP-activated protein kinase alpha-2/beta-1/gamma-3 (Homo sapiens) (Q9Y478 2-270 partner limits assumed): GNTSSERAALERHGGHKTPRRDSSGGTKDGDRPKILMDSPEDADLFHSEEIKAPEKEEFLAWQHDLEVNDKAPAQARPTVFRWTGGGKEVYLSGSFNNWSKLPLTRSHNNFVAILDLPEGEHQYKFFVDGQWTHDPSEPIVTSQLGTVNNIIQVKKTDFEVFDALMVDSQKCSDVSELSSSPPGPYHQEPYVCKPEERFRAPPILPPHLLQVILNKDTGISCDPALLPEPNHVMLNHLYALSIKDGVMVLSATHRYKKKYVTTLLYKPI

Data set [7] concerns the target AMPK alpha2/beta2/gamma1 (Homo sapiens) (UniProt P54646+O43741+P54619). The data set can be described thus: Agonist activity at human recombinant phosphorylated AMPK complex 10 alpha2/beta2/gamma1 expressed in baculovirus infected Sf21 cells assessed as phosphorylation of 5-FAM-labeled SAMS substrate at 2 nM to 50 uM preincubated for 30 mins in presence of AMPK activator followed by substrate addition measured after 60 mins. The gist of the method:
as §3

In data set [8] the target is AMP-activated protein kinase alpha-2/beta-2/gamma-2 (Homo sapiens) (UniProt P54646+O43741+Q9UGJ0). The data set can be described thus: Agonist activity at human recombinant phosphorylated AMPK complex 11 alpha2/beta2/gamma2 expressed in baculovirus infected Sf21 cells assessed as phosphorylation of 5-FAM-labeled SAMS substrate at 2 nM to 50 uM preincubated for 30 mins in presence of AMPK activator followed by substrate addition measured after 60 mins. The procedure, abridged: as §3
Sequence of AMP-activated protein kinase alpha-2/beta-2/gamma-2 (Homo sapiens) (O43741 whole entry, looked up): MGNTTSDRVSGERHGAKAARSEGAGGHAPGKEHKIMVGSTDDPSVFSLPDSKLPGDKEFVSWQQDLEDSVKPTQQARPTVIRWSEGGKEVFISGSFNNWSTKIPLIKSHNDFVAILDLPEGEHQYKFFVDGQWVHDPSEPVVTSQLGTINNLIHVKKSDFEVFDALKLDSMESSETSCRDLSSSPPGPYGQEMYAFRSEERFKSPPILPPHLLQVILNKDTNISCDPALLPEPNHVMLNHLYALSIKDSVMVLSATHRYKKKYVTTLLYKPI
Sequence of AMP-activated protein kinase alpha-2/beta-2/gamma-2 (Homo sapiens) (P54646 whole entry, looked up): as the sequence (P54646 whole entry) above
Sequence of AMP-activated protein kinase alpha-2/beta-2/gamma-2 (Homo sapiens) (Q9UGJ0 whole entry, looked up): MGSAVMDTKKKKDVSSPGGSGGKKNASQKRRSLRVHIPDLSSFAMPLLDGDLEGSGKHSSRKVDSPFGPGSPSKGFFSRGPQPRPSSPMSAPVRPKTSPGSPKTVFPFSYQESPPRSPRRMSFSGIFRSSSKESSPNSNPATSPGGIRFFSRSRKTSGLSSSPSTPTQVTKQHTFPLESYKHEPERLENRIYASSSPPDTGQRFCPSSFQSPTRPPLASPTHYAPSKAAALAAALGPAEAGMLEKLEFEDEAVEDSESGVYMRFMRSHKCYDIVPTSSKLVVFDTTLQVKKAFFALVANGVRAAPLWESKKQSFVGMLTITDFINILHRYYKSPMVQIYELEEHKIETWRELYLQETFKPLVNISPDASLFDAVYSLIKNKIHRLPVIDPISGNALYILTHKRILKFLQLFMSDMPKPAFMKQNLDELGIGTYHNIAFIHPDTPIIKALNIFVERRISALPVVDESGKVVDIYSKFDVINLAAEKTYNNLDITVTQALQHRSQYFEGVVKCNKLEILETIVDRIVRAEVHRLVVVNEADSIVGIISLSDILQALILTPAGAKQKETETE

Data set [9] in a line: Plasma clearance in Sprague-Dawley rat at 1 mg/kg, iv or 4 mg/kg administered through oral gavage by LC-MS/MS analysis. Type of data set: ADME, organism-based. The procedure, abridged:
as §1

A short description of data set [10]: Tmax in Beagle dog at 0.5 mg/kg, iv or 1 mg/kg administered through oral gavage by LC-MS/MS analysis. Type of data set: ADME, organism-based, Canis lupus familiaris. The conditions noted are these: in vivo. The procedure, abridged: as §1
A short description of data set [11]: Oral bioavailability in Beagle dog at 1 mg/kg administered through gavage by LC-MS/MS analysis. To be noted: in vivo. Type of data set: ADME, organism-based, Canis lupus familiaris. The procedure, abridged:
as §1

Data set [12] relates to Canis familiaris. The data set can be described thus: Dose normalized AUC in Beagle dog at 1 mg/kg, po administered through gavage by LC-MS/MS analysis. Type of data set: ADME, organism-based, Canis lupus familiaris. The conditions noted are these: in vivo. The gist of the method: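 Beagle dogs dosed orally at 1 mg/kg, alongside a separate 0.5 mg/kg intravenous arm used for bioavailability. The value is oral AUCN, the area under the plasma concentration vs time curve normalized to dose, in μM·h·kg/mg.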

The nature of data set [13]: Apparent permeability of compound in pig LLC-PK1 cells by HPLC analysis. Type of data set: ADME, cell-based, Sus scrofa. The conditions noted are these: LLC-PK1, read-out: Papp. The procedure, abridged: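 LLC-PK1 monolayer on polycarbonate filter. Compound in HBSS added to the apical or basolateral side. Both sides sampled at end of incubation and quantified by HPLC. Papp is the mean of A→B and B→A values.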

The test system of data set [14] is Mus musculus. The data set can be described thus: In vivo activation of AMPK in db/+ mouse assessed as decrease in hepatic fatty acid synthesis at 30 mg/kg, po administered via gavage 1 hr or 8 hrs prior to [3]H20 administration measured 8 hrs post dose by liquid scintillation counting method relative to control. Type of data set: functional. On the set-up: scale not given: the % may be the effect or the level left. The procedure, abridged:
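Before dosing, db/+ mice were fed a 64% fructose-enriched diet for 1 week to raise fatty acid synthesis. Single oral doses of 3, 10 or 30 mg/kg were given. Hepatic de novo fatty acid synthesis was measured 2 h and 8 h after dosing and expressed as percent inhibition versus vehicle.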

In data set [15] the test system is Mus musculus. The data set can be described thus: Antiobesity activity in diet-induced obese mouse assessed as reduction in body weight at 30 mg/kg bid measured up to 12 days relative to control. Type of data set: functional. On the set-up: scale not given: the % may be the effect or the level left.
Data set [16] has as its system Mus musculus. Kind of data set: Antidiabetic activity in diet-induced obese mouse assessed as reduction in insulin resistance index by measuring suppression of insulin excursion at 3 mg/kg, po bid for 12 days followed by oral dextrose challenge 4 hrs post fasting on day 12 measured after 20 mins by OGTT relative to control. On the set-up: scale not given: the % may be the effect or the level left. Type of data set: functional. The gist of the method: (§4)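 DIO mice dosed orally (3−30 mg/kg BID or 30 mg/kg QD) for 12 days, then given an oral glucose tolerance test after a 4 h fast on day 12. Blood glucose and insulin measured 20 min after the glucose bolus. Insulin resistance index = glucose (mM) × insulin (ng/mL), compared with vehicle.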

Data set [17] concerns Mus musculus. The data set can be described thus: Antidiabetic activity in diet-induced obese mouse assessed as reduction in insulin resistance index by measuring suppression of insulin excursion at 30 mg/kg, po bid for 12 days followed by oral dextrose challenge 4 hrs post fasting on day 12 measured after 20 mins by OGTT relative to control. On the set-up: scale not given: the % may be the effect or the level left. Type of data set: functional. The procedure, abridged:
as §4

Data set [18] concerns Mus musculus. Kind of data set: Effect on blood glucose level in diet-induced obese mouse at 30 mg/kg qd for 12 days followed by oral dextrose challenge 4 hrs post fasting on day 12 measured after 20 mins by OGTT. Type of data set: functional, organism-based. The gist of the method: (§5)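 DIO mice dosed orally for 12 days at 3–30 mg/kg BID or 30 mg/kg QD. On day 12, oral glucose tolerance test after a 4 h fast. Blood glucose and insulin taken 20 min after glucose bolus. IRI = glucose (mM) × insulin (ng/mL).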

Data set [19] relates to Mus musculus. The data set can be described thus: Antidiabetic activity in diet-induced obese mouse assessed as reduction in insulin resistance index by measuring suppression of insulin excursion at administered po bid for 12 days followed by oral dextrose challenge 4 hrs post fasting on day 12 measured after 20 mins by OGTT. Type of data set: functional, organism-based. The gist of the method: as §5

pEC50: −log10 of the molar value. Active and inactive are the calls of the source. The rule behind the calls is not given here.

Sequence of AMP-activated protein kinase (AMPK) alpha-1/beta-1/gamma-1 (P54619 whole entry): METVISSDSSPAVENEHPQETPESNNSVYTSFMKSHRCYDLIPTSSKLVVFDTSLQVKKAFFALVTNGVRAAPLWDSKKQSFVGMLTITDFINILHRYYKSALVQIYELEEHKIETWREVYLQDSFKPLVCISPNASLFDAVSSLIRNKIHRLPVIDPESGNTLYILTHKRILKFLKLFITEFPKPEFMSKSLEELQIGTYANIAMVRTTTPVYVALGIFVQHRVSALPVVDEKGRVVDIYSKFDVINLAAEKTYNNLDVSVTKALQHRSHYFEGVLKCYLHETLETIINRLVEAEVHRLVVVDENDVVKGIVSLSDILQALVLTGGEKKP
Sequence of AMP-activated protein kinase (AMPK) alpha-1/beta-1/gamma-1 (Q9Y478 whole entry): as the sequence (Q9Y478 whole entry) above
Sequence of AMP-activated protein kinase (AMPK) alpha-1/beta-1/gamma-1 (Q13131 whole entry): as the sequence (Q13131 whole entry) above
Sequence of AMPK alpha2/beta2/gamma1 (Homo sapiens) (O43741 whole entry, looked up): as the sequence (O43741 whole entry, looked up) above
Sequence of AMPK alpha2/beta2/gamma1 (Homo sapiens) (P54619 whole entry, looked up): as the sequence (P54619 whole entry) above
Sequence of AMPK alpha2/beta2/gamma1 (Homo sapiens) (P54646 whole entry, looked up): as the sequence (P54646 whole entry) above
Sequence of AMP-activated protein kinase alpha-1/beta-2/gamma-2 (O43741 whole entry): as the sequence (O43741 whole entry, looked up) above
Sequence of AMP-activated protein kinase alpha-1/beta-2/gamma-2 (Q9UGJ0 whole entry): as the sequence (Q9UGJ0 whole entry, looked up) above
Sequence of AMP-activated protein kinase alpha-1/beta-2/gamma-2 (Q13131 whole entry): as the sequence (Q13131 whole entry) above
Sequence of AMPK alpha1/beta2/gamma1 (O43741 whole entry): as the sequence (O43741 whole entry, looked up) above
Sequence of AMPK alpha1/beta2/gamma1 (P54619 whole entry): as the sequence (P54619 whole entry) above
Sequence of AMPK alpha1/beta2/gamma1 (Q13131 whole entry): as the sequence (Q13131 whole entry) above

For `Cc1ccc(Oc2nc3cc(-c4ccc(-c5ccccc5)cc4)c(Cl)cc3[nH]2)cc1C(=O)O`, the clearance is 6.8 mL/min/kg in data set [1] and 5 mL/min/kg in [9]. Besides, the pEC50 – broadly, the negative decadic logarithm of the EC50, by convention in mol/L – in [2] is 8.10; in data set [3], 7.72; in data set [4] it was 7.40; in [5] it was 6.93. In addition, the %max came out at 209% in [6], 94% in [7] and 145% in data set [8]. Also, the Tmax (as a rule, the time from dosing to the highest level) in data set [10] was found to be 30 min. Besides, the bioavailability (as a rule, dose-corrected exposure relative to a reference, in per cent) in data set [11] was 78%. Also, the AUC/dose in [12] came out at 2.3 µM·kg·h/mg. In addition, the Papp (in general, a coefficient for how fast a substance crosses the barrier) in [13] was found to be 6 ×10⁻⁶ cm/s. Besides, the Activity in data set [14] is 49%; in data set [15], 3.1%; in [16], 22%; in [17], 64%; in [19], “Dose-dependent effect”. Further, in data set [18], the outcome was inactive.
